Laboratory results published in PMC9302452 (ACS Bio & Med Chem Au, 2022).

Columns and labels:
[1] = target: T1, ERRα (Homo sapiens, UniProt P11474); experiment: Transient transfection mammalian two-hybrid reporter gene assay; conditions: 5.0 μM, 24 h incubation, heterologous cell-based reporter assay
T1 sequence (P11474 193-421 limits assumed): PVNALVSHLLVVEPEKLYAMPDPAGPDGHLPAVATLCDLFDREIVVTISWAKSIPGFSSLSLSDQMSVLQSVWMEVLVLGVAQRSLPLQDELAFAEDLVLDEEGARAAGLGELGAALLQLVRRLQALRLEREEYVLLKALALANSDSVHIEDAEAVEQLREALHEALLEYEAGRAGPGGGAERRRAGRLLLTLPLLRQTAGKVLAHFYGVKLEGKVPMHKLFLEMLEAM
T1 sequence (Q9UBK2 1-798 partner): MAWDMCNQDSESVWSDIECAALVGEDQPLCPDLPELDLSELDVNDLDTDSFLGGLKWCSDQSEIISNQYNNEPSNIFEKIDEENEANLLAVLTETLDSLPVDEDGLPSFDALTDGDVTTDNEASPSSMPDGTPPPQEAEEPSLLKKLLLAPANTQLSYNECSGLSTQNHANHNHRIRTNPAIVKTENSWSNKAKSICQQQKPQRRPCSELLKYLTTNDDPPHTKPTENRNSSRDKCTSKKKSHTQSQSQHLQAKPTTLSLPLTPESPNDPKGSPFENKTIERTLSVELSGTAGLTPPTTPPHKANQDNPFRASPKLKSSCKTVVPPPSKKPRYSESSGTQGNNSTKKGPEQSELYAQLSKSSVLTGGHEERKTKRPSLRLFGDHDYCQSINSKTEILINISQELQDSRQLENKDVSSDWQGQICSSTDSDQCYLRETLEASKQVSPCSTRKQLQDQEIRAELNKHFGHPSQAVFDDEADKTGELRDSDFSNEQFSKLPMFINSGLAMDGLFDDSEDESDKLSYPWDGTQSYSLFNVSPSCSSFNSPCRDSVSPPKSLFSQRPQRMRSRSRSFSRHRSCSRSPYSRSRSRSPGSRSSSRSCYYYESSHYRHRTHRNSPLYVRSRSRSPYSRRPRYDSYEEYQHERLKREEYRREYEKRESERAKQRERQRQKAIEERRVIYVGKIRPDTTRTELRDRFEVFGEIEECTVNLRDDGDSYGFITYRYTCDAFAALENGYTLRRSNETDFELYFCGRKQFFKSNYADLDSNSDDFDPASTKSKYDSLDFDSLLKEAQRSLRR
In short: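 HEK293T cells were seeded at 10,000/well in DMEM with 10% FBS. After 18–24 h they were lipofected with GAL4-DBD-ERRα-LBD (0.5 ng), pcDNA-PGC-1α (0.5 ng), pFR reporter (25 ng) and pRL-TK Renilla control (3.0 ng). Test compound was added at 5.0 μM 6 h post-transfection for a further 24 h, and firefly/Renilla luciferase was read by dual-luciferase assay.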

[2] = target: T2, ERRα (Homo sapiens, UniProt P11474); experiment: AAB-Luc cells stably expressing ERRα luciferase reporter; format: cell-based
T2 sequence (P11474 1-423): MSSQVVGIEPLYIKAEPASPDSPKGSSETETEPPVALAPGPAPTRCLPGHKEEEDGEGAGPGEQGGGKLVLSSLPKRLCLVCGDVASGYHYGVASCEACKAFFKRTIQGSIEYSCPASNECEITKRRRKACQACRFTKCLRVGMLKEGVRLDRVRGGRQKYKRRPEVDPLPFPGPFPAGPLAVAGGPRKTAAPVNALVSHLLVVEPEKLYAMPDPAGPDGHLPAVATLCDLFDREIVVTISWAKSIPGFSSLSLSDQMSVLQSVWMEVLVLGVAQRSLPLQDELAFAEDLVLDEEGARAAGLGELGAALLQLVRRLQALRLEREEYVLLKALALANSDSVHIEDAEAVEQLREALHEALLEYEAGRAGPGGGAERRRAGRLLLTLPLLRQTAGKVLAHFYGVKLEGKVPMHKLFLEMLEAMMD
In short: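 HEK293T cells were stably transduced at MOI 7 with a lentiviral AAB-GFP-Luc reporter. AAB is the ERRα response element, and the vector carries GFP and luciferase markers. The ERRα luciferase reporter read-out was multiplexed with a cell-viability assay. Test compounds were screened in three independent experiments.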

[3] = target: T3, ERRα-LBD (Homo sapiens, UniProt P11474); experiment: AlphaScreen assay, interaction of ERRα-LBD with PGC1α peptide; format: binding
T3 sequence (P11474 193-421 limits assumed): T1 sequence (P11474 193-421 limits assumed)
In short: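 AlphaScreen used a hexahistidine detection kit with 200 nM His-tagged ERRα-LBD and 50 nM biotinylated PGC1α cofactor peptide, plus donor and acceptor beads. Buffer was 50 mM MOPS, 50 mM NaF, 0.05 mM CHAPS and 0.1 mg/mL BSA at pH 7.4. Test compound was added as a serial dilution series, and EC50 was derived from enhancement of the LBD–peptide interaction.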

[4] = target: T2, ERRα; experiment: Cellular thermal shift assay; format: cell-based; conditions: HepG2 cells, concentration as low as 1.0 μM
In short: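 HepG2 cells grown to ~90% confluence were exposed to DMSO or test compound (1.0 or 5.0 μM in fresh medium) for 4 h at 37 °C, 5% CO2. Cells were harvested, washed, resuspended in PBS, split into seven aliquots and heated at 48–60 °C for 3 min. They were then held 10 min at room temperature and freeze-thawed thrice in liquid nitrogen. Lysates were spun 30 min at 4 °C and soluble ERRα was assessed by SDS-PAGE/western blot.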

[5] = test system: ERRα; experiment: Real-time PCR, transcriptional level of ERRα; format: cell-based; conditions: 5.0 μM, 24 h incubation
In short: (§1)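 mRNA was quantified by real-time PCR with SYBR Premix Ex Taq under optimised conditions. Gene expression was normalised to Gapdh as the reference gene.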

[6] = test system: ERRβ; experiment: Real-time PCR, transcriptional level of ERRβ; format: cell-based; conditions: 5.0 μM, 24 h incubation
In short: as §1

[7] = test system: ERRγ; experiment: Real-time PCR, transcriptional level of ERRγ; format: cell-based; conditions: 5.0 μM, 24 h incubation
In short: as §1

[8] = test system: ERα; experiment: Expression of other nuclear hormone receptors: ERα; format: cell-based; conditions: Figure S3
[9] = test system: ERβ; experiment: Expression of other nuclear hormone receptors: ERβ; format: cell-based; conditions: Figure S3
[10] = test system: ERγ; experiment: Expression of other nuclear hormone receptors: ERγ; format: cell-based; conditions: Figure S3
[11] = test system: PPARγ; experiment: Expression of other nuclear hormone receptors: PPARγ; format: cell-based; conditions: Figure S3
[12] = test system: ERRα-targeted genes MCAD, PDK4, ATP5β; experiment: Quantitative real-time PCR of ERRα-targeted genes; format: cell-based
In short: as §1

[13] = test system: glucose/insulin-induced HepG2-IR cells; experiment: Oil red O lipid accumulation, glucose/insulin-induced HepG2-IR cells; format: cell-based; conditions: high glucose/high insulin HepG2-IR, 10.0 μM, 48 h
In short: (§2)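 HepG2 steatosis models were induced two ways. Line 3 used DMEM with 10% FBS and 1% BSA plus palmitic (0.33 mM) and oleic (0.66 mM) acid, final 1.0 mM, for 24 h. Line 4 used high glucose and insulin. Cells received DMSO or 10.0 μM test compound for 48 h; Erra overexpression and shRNA knockdown served as controls. Cells were formaldehyde-fixed, stained with 0.5% oil red O in isopropanol for 30 min with hematoxylin counterstain, and lipid was quantified.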

[14] = test system: FFA-induced HepG2-IR cells; experiment: Oil red O lipid accumulation, FFA-induced HepG2-IR cells; format: cell-based; conditions: palmitic acid (FFA) HepG2-IR, 10.0 μM, 48 h
In short: as §2

[15] = test system: HepG2-IR cells; experiment: Glucose uptake assay in HepG2-IR cells; format: cell-based
In short: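 HepG2-IR cells were starved 2 h in serum-free medium, then washed in glucose-free KRPH buffer (HEPES, pH 7.4, 0.2% fatty-acid-free BSA). They were incubated 30 min in KRPH with 5.0 μM test compound, 5 mM D-glucose and 2-deoxy-D-[3H]glucose. After ice-cold PBS washes, cells were lysed in 0.5 M NaOH/0.1% SDS and neutralised with HCl. Uptake was read by liquid scintillation counting.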

[16] = test system: HepG2-IR cells; experiment: Fatty acid oxidation assay in HepG2-IR cells; format: cell-based
In short: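 Insulin-resistant HepG2 (HepG2-IR) cells were treated with test compound or vehicle for 24 h. They were then incubated 1.5 h at 37 °C with 0.2 mM L-carnitine and 200 μM [14C(U)]palmitate (0.1 μCi/mL), compound still present. Released CO2 was trapped on methylbenzylamine/methanol-soaked paper after acidifying with 6 M HCl. Acid-soluble products in the supernatant were also counted by scintillation. Values were normalised to protein (BCA) from parallel wells.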

[17] = test system: ERRα target genes in HepG2-IR cells; experiment: Expression of ERRα and target genes in HepG2-IR cells; format: cell-based
[18] = Pharmacokinetics in SD rats; format: in vivo, rat
In short: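 Male Sprague–Dawley rats were dosed with test compound i.v. at 2.0 mg/kg or by oral gavage at 10 mg/kg. The formulation was 5% DMSO/95% hydroxypropyl-β-cyclodextrin (20% w/v) at 1 mg/mL. Orbital-sinus blood was drawn into heparin at 5, 15 and 30 min and at 1, 2, 4, 6, 8 and 24 h. Plasma was stored at −80 °C and quantified by LC/MS, and PK parameters were calculated.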

[19] = Tissue distribution after oral administration; format: in vivo; conditions: male, SD, rat, 30 mg/kg
In short: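 Male SD animals received a single oral gavage of test compound at 30 mg/kg in 0.5% CMC-Na. Blood and tissues were collected at 0.25, 0.5, 2 and 4 h, with 3 animals per time point. Heparinised blood was centrifuged and plasma stored at −80 °C. Plasma and tissue concentrations were measured by LC/MS and expressed as tissue-to-plasma ratios.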

[20] = test system: HFD-induced obese mice; experiment: HFD-induced obese C57 mice, daily oral treatment for 4 weeks; format: in vivo, mouse
In short: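 C57 mice were made obese on HFD for 8 weeks; low-fat-diet mice served as controls. They were then gavaged daily for 4 weeks with test compound (10 or 30 mg/kg) or PBS vehicle diluted in 0.5% CMC-Na. Body weight and fasting glucose were tracked during dosing. Mice were fasted overnight and killed, and livers were taken for kit-based CS activity, mtDNA and SYBR qPCR (Gapdh reference); n = 5.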

[21] = test system: Errα-LKO mice; experiment: Errα-LKO mice on HFD treated with compound; format: in vivo, mouse; conditions: 30 mg/kg body weight
In short: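 Liver-specific Errα knockout mice came from crossing Errα-floxed with albumin-Cre mice. They were fed HFD for 8 weeks, then gavaged daily for 4 weeks with test compound (30 mg/kg) or PBS vehicle diluted in 0.5% CMC-Na. For IGTT, overnight-fasted mice received 1.0 g/kg glucose i.p. For ITT, 6 h-fasted mice received 0.5 U/kg human insulin i.p. Tail-vein glucose was read by glucometer. Liver glucose uptake was also measured; n = 5.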

[22] = male, Sprague-Dawley, rat, plasma, po, 10 mg/kg
[23] = abdominal adipose tissue/plasma
[24] = 10 and 30 mg/kg/day oral, 4 weeks

EC50 [2]: 2700 nM
EC50 [3]: 86 nM
Expression of ERα [8]: not obviously affected
Expression of ERβ [9]: not obviously affected
Expression of ERγ [10]: not obviously affected
Expression of PPARγ [11]: not obviously affected
Maximum plasma concentration ([18]; SD rat, PO 10 mg/kg): 2.0 ± 0.45 µM
F (oral bioavailability) ([18]; SD rat, PO 10 mg/kg vs IV 2 mg/kg, printed on the IV line of Table S1): 9.0%
Cmax [18, 22]: 531 ± 120 ng/mL
Tmax [18, 22]: 15 min
AUC(0-inf) ([18]; male, Sprague-Dawley, rat, plasma, po, 10 mg/kg, AUC(0-∞), SD rat, PO 10 mg/kg): 383 ± 110 ng·h/mL
Kp at 0.25 h [19, 23]: 7.4
Kp at 0.5 h [19, 23]: 30.1
Kp at 2 h [19, 23]: 22.8
Kp at 4 h [19, 23]: 235
Kp at 0.25 h ([19]; liver/plasma): 58.9
Kp at 0.5 h ([19]; liver/plasma): 39.8
Kp at 2 h ([19]; liver/plasma): 28.6
Kp at 4 h ([19]; liver/plasma): 47.4
SMILES: COc1ccc2c(=O)n(C)c(-c3ccccc3)nc2c1 [Compound 7, 7-methoxy-3-methyl-2-phenyl quinazolin-4(3H)-one]
ERRα-driven luciferase activity [1]: effectively improved the ERRα-driven luciferase activity
Thermal degradation of ERRα [4]: obviously inhibited thermal degradation of ERRα
Elevation of transcriptional level of ERRα [5]: approximately 2.5 fold
Effect on transcriptional level of ERRβ [6]: did not display an obvious effect
Effect on transcriptional level of ERRγ [7]: did not display an obvious effect
mRNA levels of ERRα downstream genes (MCAD, PDK4, ATP5β) [12]: dose-dependently elevated mRNA levels
Lipid accumulation (oil red O) [13]: significantly alleviated lipid accumulation
Lipid accumulation (oil red O) [14]: significantly alleviated lipid accumulation
Glucose uptake [15]: significantly enhanced
Fatty acid oxidation [16]: significantly enhanced
Expression of ERRα target genes including Errα [17]: increased by the molecule in a dose-dependent manner
Body weight [20, 24]: did not obviously affect body weight
Glucose tolerance (IGTT) [20, 24]: improved glucose tolerance
Insulin resistance (ITT) [20, 24]: improved glucose tolerance and insulin resistance
Fasting glucose levels ([20]; 10 and 30 mg/kg/day oral, 4 weeks, vs vehicle): decreased fasting glucose levels
Plasma FFA ([20]; HFD-elevated level): attenuated
Plasma TC ([20]; HFD-elevated level): attenuated
Plasma TG ([20]; HFD-elevated level): attenuated
Plasma insulin ([20]; HFD-elevated level): attenuated
Transcription of Errα and target genes (Pdk4, Atp5β, Pgc1α) in mouse liver ([20]; both 10 and 30 mg/kg): significantly elevated transcription
Expression of FFA oxidation genes Mcad and Cpt1a in liver ([20]; compound-treated group): obviously enhanced
Food intake ([20]; compound-treated vs PBS-fed mice): similar
Serum ALT level ([20]; daily oral): dampened
Serum AST level ([20]; daily oral): dampened
Hepatic steatosis (Oil red O and HE staining) ([20]; daily oral, both 10 and 30 mg/kg): potently mitigated hepatic steatosis
CS activity ([20]; liver): higher CS activity
Copy number of mitochondrial DNA ([20]; liver): elevated
Fatty acid oxidation ([20]; liver tissue): higher
Protein levels of AOX1, Cytochrome C, SDH, CPT1A ([20]; liver, western blot): elevated
Oxygen consumption ([20]; metabolic cage): elevated oxygen consumption
Protein levels of ERRα, PDK4, MCAD, ATP5β in liver ([20]; western blot): significantly increased protein levels
Akt signaling pathways in the liver (p-Akt/total Akt) ([20]; western blot of liver tissue): significantly sensitized Akt signaling pathways
Effects on systemic and liver insulin resistance in Errα-LKO mice [21]: almost completely abolished
